According to ChEMBL document CHEMBL2062525, “Substituted 3-(5-imidazo[2,1-b]thiazolylmethylene)-2-indolinones and analogues: synthesis, cytotoxic activity, and study of the mechanism of action” (J Med Chem, 2012):
Active and inactive are the calls of the source.

Experiments:
[1] = molecular target: MAP kinase p38 (Homo sapiens) (UniProt O15264+Q15759+Q16539+P53778); assay: Inhibition of p38 phosphorylation at Thr180/Tyr182 in human HeLa cells at 1 uM after 3 hrs by Western blotting analysis; type: cell-based
Procedure, shortened: (§1)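 HeLa cells in RPMI 1640 with 10% FBS, treated 3 h at 1 μM. Lysates centrifuged 15,000 × g 15 min; 80 μg protein per lane by SDS-PAGE, nitrocellulose transfer, phospho-specific and total primary antibodies, peroxidase anti-rabbit secondary, ECL chemiluminescence.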

[2] = Cytotoxicity against human breast cancer cells after 48 hrs; type: functional; details: Cancer cell lines
Procedure, shortened: (§2)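 NCI 60-cell panel subpanel lines; compounds first screened at a single 10−5 M, then those passing threshold tested in five-concentration assay over 10−9 to 10−4 M (some to 10−3 M), 48 h exposure. Growth relative to untreated control measured as cell protein; GI50, TGI and LC50 derived; some values are means of two experiments.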

[3] = Cytotoxicity against human CNS cancer cells after 48 hrs; type: functional; details: Cancer cell lines; procedure, shortened: as §2
HT-29 [4] = assay: Induction of apoptosis in human HT-29 cells assessed as increase in caspase activity at 500 nM after 48 hrs by fluorometry; type: functional, cell-based
Procedure, shortened: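 Cells exposed 48 h to 500 nM; DEVD-cleaving caspase (DEVDase) activity measured fluorometrically in cell extracts; mean ± s.e.m. of four determinations.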

HT-29 [5] = assay: Induction of apoptosis in human HT-29 cells assessed as increase in early apoptotic cells after 24 hrs by annexin-V-FLUOS and propidium iodide staining based flow cytometry (reference value: 3.9%); type: functional
NSCLC = assay: Cytotoxicity against human NSCLC cells after 48 hrs; type: functional; procedure, shortened: as §2
HT-29 [6] = assay: Induction of apoptosis in human HT-29 cells at 100 nM after 24 hrs by trypan blue exclusion assay; type: functional, cell-based
Procedure, shortened: (§3)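 HT-29 cells plated at 2×10^4 cells/cm2, treated 24 h in triplicate (DMSO 0.01%; DMSO-only controls); viable cells counted by trypan blue exclusion; mean ± s.e.m. of three determinations.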

[7] = Cytotoxicity against human leukemia cells after 48 hrs; type: functional; details: Leukemia cell
Procedure, shortened: (§4)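 NCI 60-cell panel (subpanels include leukemia and prostate). […] Percent growth relative to untreated control; some repeats averaged over two experiments.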

HT-29 [8] = assay: Induction of apoptosis in human HT-29 cells assessed as loss of mitochondrial membrane potential after 24 hrs by DiOC6 staining based fluorescence assay; type: functional, cell-based
Procedure, shortened: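 Following 24 h treatment at 500 nM, HT-29 cells (1×10^6/mL) were stained with 4 nM DiOC6 for 40 min at 37 °C in the dark, counterstained with PI 5 μg/mL to exclude dead cells; fluorescence by flow cytometry; representative of three to five experiments.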

HT-29 [9] = assay: Induction of apoptosis in human HT-29 cells assessed as chromatin condensation by propidium iodide staining method; type: functional, cell-based
Procedure, shortened: (§5)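 HT-29 cells on glass coverslips (1×10^4 cells/cm2), treated 24 h; fixed in 3% paraformaldehyde, ethanol-permeabilized; nuclei stained with PI and viewed by laser scanning confocal microscopy for chromatin condensation and nuclear fragmentation; representative of three experiments.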

[10] = Inhibition of bovine brain tubulin assembly after 20 mins; design: species or system Bos taurus
HT-29 [11] = assay: Induction of apoptosis in human HT-29 cells assessed as nuclear fragmentation by propidium iodide staining method; type: functional, cell-based; procedure, shortened: as §5
HT-29 [12] = assay: Cell cycle arrest in human HT-29 cells assessed as increase of cell population at G2/M phase at 500 nM after 24 hrs by flow cytometry; type: functional, cell-based
Procedure, shortened: (§6)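 HT-29 cells in RPMI 1640 with 10% FBS, 2 mM L-glutamine, 37 °C, 5% CO2; treated 24 h, DMSO 0.01% in medium. Fixed in 70% ethanol at −20 °C ≥12 h, RNase A (10 μg/mL) 30 min at 37 °C, DNA stained with PI (50 μg/mL), flow cytometry; one experiment representative of three.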

[13] = molecular target: AMP-activated protein kinase, AMPK (Homo sapiens) (UniProt P54646+O43741+P54619+Q9UGJ0+Q9Y478+Q13131+Q9UGI9); assay: Inhibition of AMPK phosphorylation at Thr172 in human HeLa cells at 1 uM after 3 hrs by Western blotting analysis; type: cell-based; procedure, shortened: as §1
[14] = molecular target: Mitogen-activated protein kinase; ERK1/ERK2 (Homo sapiens) (UniProt P27361+P28482); assay: Inhibition of ERK1/2 phosphorylation at Thr202/Tyr204 in human HeLa cells at 1 uM after 3 hrs by Western blotting analysis; type: cell-based; procedure, shortened: as §1
Sequence of Mitogen-activated protein kinase; ERK1/ERK2 (Homo sapiens) (P27361 whole entry, looked up): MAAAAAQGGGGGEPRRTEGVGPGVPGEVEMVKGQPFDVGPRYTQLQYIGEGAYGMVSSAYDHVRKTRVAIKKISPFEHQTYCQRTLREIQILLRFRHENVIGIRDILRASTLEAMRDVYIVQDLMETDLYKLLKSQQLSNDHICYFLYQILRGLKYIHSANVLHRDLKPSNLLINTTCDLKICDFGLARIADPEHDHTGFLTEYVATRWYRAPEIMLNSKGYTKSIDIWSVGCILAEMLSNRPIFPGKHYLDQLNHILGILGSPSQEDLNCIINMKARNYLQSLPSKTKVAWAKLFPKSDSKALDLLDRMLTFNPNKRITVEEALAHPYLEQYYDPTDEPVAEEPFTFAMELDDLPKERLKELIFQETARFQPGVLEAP
Sequence of Mitogen-activated protein kinase; ERK1/ERK2 (Homo sapiens) (P28482 whole entry, looked up): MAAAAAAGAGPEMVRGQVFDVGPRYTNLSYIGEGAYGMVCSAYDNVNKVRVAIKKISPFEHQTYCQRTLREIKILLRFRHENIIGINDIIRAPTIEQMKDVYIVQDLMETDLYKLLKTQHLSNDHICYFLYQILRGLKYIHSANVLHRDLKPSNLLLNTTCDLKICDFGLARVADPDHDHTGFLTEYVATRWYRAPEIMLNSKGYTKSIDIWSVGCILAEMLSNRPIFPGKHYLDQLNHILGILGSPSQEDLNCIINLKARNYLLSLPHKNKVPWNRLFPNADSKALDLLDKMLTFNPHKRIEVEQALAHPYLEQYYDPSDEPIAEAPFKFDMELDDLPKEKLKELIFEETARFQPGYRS

[15] = Cytotoxicity against human renal cancer cells after 48 hrs; type: functional; details: Cancer cell lines; procedure, shortened: as §2
[16] = molecular target: Serine/threonine-protein kinase mTOR (Homo sapiens) (UniProt P42345); assay: Inhibition of mTOR phosphorylation at ser2448 in human HeLa cells at 1 uM after 3 hrs by Western blotting analysis; type: cell-based; procedure, shortened: as §1
HT-29 [17] = assay: Induction of apoptosis in human HT-29 cells assessed as increase in BAX level in mitochondria after 24 hrs by confocal laser microscopic analysis; type: functional, cell-based
Procedure, shortened: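 HT-29 cells treated 24 h with 500 nM; loaded with 150 nM MitoTracker Red CM-H2XRos for 10 min at 37 °C, then fixed, permeabilized, probed with anti-Bax plus FITC secondary (1 h each, room temperature). Confocal microscopy; colocalization with mitochondria seen as orange pixels.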

[18] = Cytotoxicity against human ovarian cancer cells after 48 hrs; type: functional; details: Cancer cell lines; procedure, shortened: as §2
HT-29 [19] = assay: Induction of apoptosis in human HT-29 cells at 500 nM after 24 hrs by trypan blue exclusion assay; type: functional, cell-based; procedure, shortened: as §3
Bos taurus = species on record: Bos taurus; assay: Displacement of [3H]colchicine from bovine brain tubulin at 5 uM after 10 mins
[20] = Cytotoxicity against human melanoma cells after 48 hrs; type: functional; details: Melanoma cell; procedure, shortened: as §2
HeLa = assay: Inhibition of Akt phosphorylation at ser473 in human HeLa cells at 1 uM after 3 hrs by Western blotting analysis; type: cell-based; procedure, shortened: as §1
[21] = Cytotoxicity against human COLON cells after 48 hrs; type: functional; procedure, shortened: as §2
[22] = Cytotoxicity against human prostate cancer cells after 48 hrs; type: functional; details: Cancer cell lines; procedure, shortened: as §4
[23] = molecular target: c-Jun N-terminal kinase, JNK (Homo sapiens) (UniProt P45983+P53779+P45984); assay: Inhibition of JNK phosphorylation at Thr183/Tyr185 in human HeLa cells at 1 uM after 3 hrs by Western blotting analysis; type: cell-based; procedure, shortened: as §1
HT-29 [24] = assay: Induction of apoptosis in human HT-29 cells assessed as increase in mitochondrial ROS production by dihydroethidium staining based flow cytometry; type: functional, cell-based
Procedure, shortened: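 ROS read-out: HT-29 cells treated 24 h with 500 nM, then loaded with 5 μM dihydroethidium for 30 min at 37 °C; superoxide-derived red fluorescence measured by flow cytometry with logarithmic amplification; representative of three to five experiments.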

HT-29 [25] = assay: Induction of cell cycle arrest in human HT-29 cells assessed as increase in p21 expression after 24 hrs by immunofluorescence confocal microscopy; type: functional, cell-based
Procedure, shortened: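 On coverslips, HT-29 cells were treated 24 h, fixed with 3% paraformaldehyde, permeabilized with 70% ice-cold ethanol, stained with anti-p21 then FITC secondary (1 h, room temperature each), nuclei counterstained with PI; confocal microscopy; representative of three experiments.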

HT-29 [26] = assay: Cell cycle arrest in human HT-29 cells assessed as increase of cell population at G2/M phase at 100 nM after 24 hrs by flow cytometry; type: functional, cell-based; procedure, shortened: as §6
[27] = read-out: LC50 (the source's name)

For `Cc1cn2c(/C=C3/C(=O)Nc4c3ccc3ccccc43)c(C)nc2s1`, the inhibition [1] was “inactive”, the GI50 [2] was 0.18 µM and the LC50 [2] was 50.1 µM. The TGI [2] was 5.62 µM, the GI50 [3] was 0.17 µM and the LC50 [3] was 74.1 µM. The TGI [3] was 5.37 µM, the Activity (HT-29 [4]) was “Active” and the Activity (HT-29 [5]) was 12.5%. The GI50 (NSCLC) was 0.31 µM, the LC50 (NSCLC) was 93.3 µM and the TGI (NSCLC) was 28.2 µM. The Activity (HT-29 [6]) was “Active”, the TGI [7] was 53.7 µM and the Activity (HT-29 [8]) was “Active”. For the same molecule, the Activity (HT-29 [9]) was “Active”, the IC50 [10] was 5.3 µM and the Activity (HT-29 [11]) was “Active”. For the same molecule, the Activity (HT-29 [12]) was “Active”, the inhibition [13] was “inactive” and the inhibition [14] was “inactive”. For the same molecule, the GI50 [15] was 0.23 µM, the TGI [15] was 12 µM and the CC50 [15, 27] was 70.8 µM. The inhibition [16] was “inactive”, the Activity (HT-29 [17]) was “Active” and the GI50 [18] was 0.85 µM. The LC50 (concentration killing 50% of starting cells) [18] was 74.1 µM, the TGI [18] was 14.1 µM and the Activity (HT-29 [19]) was “Active”. The inhibition (Bos taurus) was 49%, the GI50 [20] was 0.14 µM and the TGI [20] was 50.1 µM. For the same molecule, the inhibition (HeLa) was “inactive”, the GI50 [21] was 0.11 µM and the TGI [21] was 58.9 µM. For the same molecule, the GI50 [22] was 0.21 µM, the TGI [22] was 16.2 µM and the inhibition [23] was “inactive”. The Activity (HT-29 [24]) was “Active” and the Activity (HT-29 [25]) was “Active”.

In the case of `COc1ccc2c(c1)C(=Cc1c(OC)nc3sccn13)C(=O)N2` (mixture of isomers), the inhibition [1] is reported as “Active”, the GI50 [2] is reported as 0.17 µM and the TGI [2] is reported as 34.7 µM. For the same molecule, the Activity (HT-29 [26]) was “Active”, the GI50 [3] was 0.04 µM and the TGI [3] was 15.5 µM. For the same molecule, the Activity (HT-29 [4]) was “Active”, the Activity (HT-29 [5]) was 27% and the GI50 (NSCLC) was 0.16 µM. For the same molecule, the TGI (NSCLC) was 44.7 µM, the Activity (HT-29 [6]) was “Active” and the GI50 [7] was 0.02 µM. The LC50 (concentration killing 50% of cells) [7] was 91.2 µM, the TGI [7] was 4.57 µM and the Activity (HT-29 [9]) was “Active”. The IC50 [10] was 2.9 µM, the Activity (HT-29 [11]) was “Active” and the inhibition [13] was “Active”. For the same molecule, the inhibition [14] was “Active”, the GI50 [15] was 0.14 µM and the TGI [15] was 31.6 µM. For the same molecule, the inhibition [16] was “inactive”, the GI50 [18] was 0.1 µM and the TGI [18] was 12 µM. For the same molecule, the inhibition (Bos taurus) was 62%, the GI50 [20] was 0.04 µM and the TGI [20] was 20.9 µM. For the same molecule, the CC50 [20, 27] was 81.3 µM, the inhibition (HeLa) was “Active” and the LC50 (concentration giving 50% net cell kill) [21] was 66.1 µM. It also gave a TGI [21] of 7.59 µM, a GI50 [22] of 0.05 µM and a TGI [22] of 40.7 µM. For the same molecule, the inhibition [23] was “Active” and the Activity (HT-29 [25]) was “Active”.
